Measured values gathered from unrelated publications.
Protocols differ between the studies behind these lines.
Neuronal acetylcholine receptor; alpha3/beta4: Neuronal acetylcholine receptor; alpha3/beta4 (Rattus norvegicus, UniProt P04757+P12392)
HTR2B: 5-hydroxytryptamine receptor 2B (HTR2B, Homo sapiens, UniProt P41595)

`COc1ccc2c3c([nH]c2c1)CCN(C)CC3` has an IC50 of 31.4 µM (Neuronal acetylcholine receptor; alpha3/beta4; ion current, antagonist, two-electrode voltage clamp; oocytes).
With `O=S(=O)(O)c1ccc2c(N=Nc3c(O)ccc4ccccc34)cccc2c1` the IC50 was 32 µM (Bcl-2-related protein A1 (Mus musculus, UniProt Q07440, C113S/P104K); ligand displacement, FP).
`Cc1cc(-c2ccccc2)nnc1NCCN1CCNCC1` gave an IC50 of 0.054 µM (HTR2B; calcium signal, antagonist, fluorescence).
`CC[C@H](C)[C@H](NC(C)=O)C(=O)N[C@@H](CCC(=O)O)C(=O)N[C@H](C(=O)N[C@H](C=O)CC(=O)O)[C@@H](C)O` gave an IC50 of 0.555 µM (Caspase-4 (CASP4, Homo sapiens, UniProt P49662); enzyme activity, inhibitor).
With `CC(C)N(CCc1c[nH]c2cccc(OC(=O)CCCC(=O)O)c12)C(C)C` the IC50 was 3.6 µM (HTR2B; ligand displacement, radioligand).
With `Cn1ccc2cc3c(cc21)CCN3C(=O)Nc1cccnc1` the Ki was 0.0064 µM (HTR2B; ligand displacement, radioligand).
`COC(=O)c1cc(N(C)C(=O)c2ccn3ncc(-c4ccc(C(=O)O)cc4)c3c2)ccc1Cl` has an IC50 of > 30 µM (Rho-associated protein kinase 2 (ROCK2, Homo sapiens, UniProt O75116); enzyme activity, inhibitor).
`COc1ccc2[nH]c3c(c2c1)CCN(C)CC3` gave an IC50 of 21.3 µM (Neuronal acetylcholine receptor; alpha3/beta4; ion current, antagonist, two-electrode voltage clamp; oocytes).
With `CN(C)C(=N)N=C(N)N` the Ki was 1180 µM (speB (Escherichia coli, UniProt P60651); enzyme activity, inhibitor, absorbance; pH 6.5).
The IC50 of `CNC(=O)c1ccc(-c2cnn3ccc(C(=O)N(C)c4ccc(Cl)c(C(=O)OC)c4)cc23)cc1` is reported as > 30 µM (HTR2B; cell-free assay).
